Hits are enriched below; roughly 2.2% of the tested compounds scored in any of these assays.
Jurkat NFkB inh: inhibitors of induced NF-kB luciferase reporter, primary screen, TCR NF-kB activation inhibitor project, cell-based, luminescence, uHTS; Jurkat, PMA/ionomycin-induced NF-kB luciferase reporter; inhibition, % at 4 µM; 330,000 compounds, 0.53% hits; AID 435003, 2010; in the data active = inhibition above about 50%
miR122 inh: miR-122 Renilla sensor signal increase in Huh7, primary screen, miR-122 inhibitor project, cell-based, single point, plate reader | Huh7 miR-122 Renilla luciferase sensor, 48 h; neutral wells = 0, positive control = 100 | AID 602342, 2012 | 340,000 compounds, 0.3% hits | activation (reporter increase), % at 12.5 µM;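 active = mean replicate activation score at least 90 and every replicate individually at or above 90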;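 also: higher luciferase means less miR-122 activity so hits act as miR-122 inhibitors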
NR2E3 ag-1: inhibitors of NR2E3-RetCOR corepressor binding, primary screen, NR2E3 agonist project, biochemical, TR-FRET, GST-NR2E3, biotin-RetCOR; Photoreceptor-specific nuclear receptor (Homo sapiens), Q9Y5X4; 1536-well; inhibition of corepressor binding, % at 4.78 µM; 320,000 compounds, 0.12% hits;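 active = percent inhibition above the cutoff of mean plus 3 SD of all tested compounds, set per screening campaign, cut at about 20% in these data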;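 also: 0% = DMSO wells and 100% = biotin wells as full block of FRET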
Target sequence (Q9Y5X4 whole entry, looked up): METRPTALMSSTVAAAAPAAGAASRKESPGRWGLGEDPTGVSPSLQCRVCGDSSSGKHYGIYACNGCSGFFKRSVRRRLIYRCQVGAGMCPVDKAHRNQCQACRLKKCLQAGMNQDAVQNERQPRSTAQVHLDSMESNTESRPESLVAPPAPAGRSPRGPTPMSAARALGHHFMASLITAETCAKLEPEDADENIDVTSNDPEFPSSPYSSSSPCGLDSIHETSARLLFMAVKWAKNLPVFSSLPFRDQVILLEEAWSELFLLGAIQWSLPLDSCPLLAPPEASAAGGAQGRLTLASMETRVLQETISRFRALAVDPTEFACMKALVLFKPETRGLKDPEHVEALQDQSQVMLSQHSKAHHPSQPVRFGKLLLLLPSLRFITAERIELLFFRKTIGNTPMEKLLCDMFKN
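Format: 1536-well format; test system: GST-NR2E3 and biotin-RetCOR proteins; read-out basis: percent inhibition of TR-FRET ratio; timing: 5 h incubation at 4 °C; detection: time-resolved FRET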
FGF22 binding: binders of human FGF22 protein, primary screen, FGF22 synaptogenesis inhibitor project, biophysical, thermal shift, single point | Fibroblast growth factor 22 (Homo sapiens), Q9HCT0 | recombinant FGF22 thermal shift, SYPRO orange fluorescence; percent of sucrose octasulfate shift, DMSO zero | activity (Tm shift, normalised), % at 9.99 µM | 340,000 compounds, 1.5% hits;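 active = mean Tm shift, scaled 0 neutral to 100 positive control, at about 1.3% or above, every replicate too, limit read from the data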
Target sequence (Q9HCT0 whole entry, looked up): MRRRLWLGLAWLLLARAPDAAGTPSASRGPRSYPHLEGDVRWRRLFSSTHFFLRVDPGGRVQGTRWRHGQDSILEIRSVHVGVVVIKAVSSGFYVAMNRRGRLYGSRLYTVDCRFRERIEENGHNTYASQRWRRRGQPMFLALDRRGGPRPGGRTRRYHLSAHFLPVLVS
697 NFkB inh: inhibitors of PMA/ionomycin-induced NF-kB reporter, 697 cells, primary screen, B-cell NF-kB inhibitor project, cell-based, luminescence, uHTS. inhibition, % at 4 µM. 330,000 compounds, 0.33% hits. AID 435022, 2010. 697 B-cell NF-kB luciferase reporter, 16 h; in the data active = inhibition above about 35%
NR2E3 ag-2: NR2E3 agonists in two-hybrid cells, primary screen, cell-based, luminescence, CHO-S, Gal4-NCOR/VP16-NR2E3; inhibition of corepressor binding, % at 3.98 µM; AID 602229, 2012; 360,000 compounds, 0.35% hits; luciferase; Photoreceptor-specific nuclear receptor (Homo sapiens), Q9Y5X4;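 active = inhibition above the mean of all tested compounds plus 3 SD, cut at about 70% in these data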;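 also: 0% = DMSO with NR2E3 transfected cells and 100% = cells lacking NR2E3 construct; higher means lower luciferase signal from less NR2E3 corepressor binding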
697 NFkB conf: PMA/ionomycin-induced NF-kB reporter inhibitors, 697 retest, confirmation, B-cell NF-kB inhibitor project, cell-based, luminescence, single concentration. shares compounds with 697 NFkB inh. 697 B-cell NF-kB luciferase, 16 h. inhibition, % at 4 µM. 2,000 compounds, 35% hits; in the data active = inhibition mostly above about 28%, no sharp cut-off; inactive = mostly below about 22%
Numbers without * were called inactive; i = inactive; ? = inconclusive; · = no result shown; [ ] = another dose, or the depositor's remark.

SMILES | Jurkat NFkB inh | miR122 inh | NR2E3 ag-1 | FGF22 binding | 697 NFkB inh | NR2E3 ag-2 | 697 NFkB conf
Cc1ccccc1NC(=O)c1ccc(OCc2c(C)noc2C)cc1 | 5 | -2 | 1 | 0 | 9 | -1 | ·
Cc1ccc(Nc2nc(N)nc(-c3oc4ccccc4c3C)n2)cc1 | 37 | · | 0 | · | -480 | -66 | i
CN1CCN(C(=O)c2ccccc2N(Cc2ccccc2)S(=O)(=O)c2ccccc2)CC1 | 14 | 3 | -1 | 0 | 40* | 29 | 25*
CCOc1cc(S(=O)(=O)N2CCC(Cc3ccccc3)CC2)c(OCC)cc1-n1cnnn1 | 12 | 0 | 5 | · | -11 | -6 | ·
CC(C)NC(=O)N(C)C[C@@H]1OCCCC[C@@H](C)Oc2ccc(NC(=O)NC3CCCCC3)cc2C(=O)N([C@H](C)CO)C[C@@H]1C | · | 1[16.7 µM] | · | · | · | · | ·
COCCNC(=O)c1cc(-c2ccc(-c3ccccc3)cc2)nc2ccccc12 | -83 | 42 | 4 | 0 | i | -80 | i
Cc1nc2oc3c(NCC4CCCO4)ncnc3c2c2c1COC(C)(C)C2 (centres undefined) | 7 | -3 | 3 | · | 26 | -8 | ·
COc1ccccc1/C=C1\SC(=S)N(CCC(=O)Nc2nnc(C)s2)C1=O | 10 | 2 | 0 | 0 | 51* | -5 | 29*
CCOc1ccc(S(=O)(=O)Nc2ccc3c(c2)OCO3)c2cccnc12 | -33 | ? | -3 | · | -5 | 16 | ·
Cc1c(O)ccc(/C=N/Nc2ncccc2[N+](=O)[O-])c1O | -131 | · | 2 | 0 | -371 | -84 | -278
C[C@@H]1CCCCO[C@H](CN(C)S(=O)(=O)c2ccc(Cl)cc2)[C@@H](C)CN([C@@H](C)CO)C(=O)c2cc(NC(=O)Cc3ccccc3)ccc2O1 | · | -3[16.7 µM] | · | · | · | · | ·
COc1ccc(/C=C2\SC(=O)N(CCCC(=O)Nc3ccc(C(=O)O)cc3)C2=O)cc1OC | 14 | -6 | 1 | 0 | 62* | 2 | 71*
CC(=C/c1ccco1)/C=N/NC(=O)CSc1nnc(SCc2ccc(C)cc2)s1 | -2 | · | 1 | 0 | 52* | 30 | 50*
N/C(=N\OC(=O)c1ccc(Cl)cc1Cl)c1ccc(Cl)cc1 | -93 | 5 | 0 | · | -260 | -8 | -177
C=CCNS(=O)(=O)c1cc(S(=O)(=O)NCC=C)c(OC)cc1OC | 13 | · | 7 | 0 | 4 | -16 | ·
O=C(OCC(O)CO)c1ccccc1Nc1ccnc2cc(Cl)ccc12 (centres undefined) | -4 | -3 | 1 | 0 | 41* | 1 | 7
CCN1[C@@H]2c3ccc(-c4ccccc4OC)c(=O)n3C[C@@H]2[C@@H](CO)[C@@H]1C(=O)N(C)C | · | -1[16.7 µM] | · | 0 | · | · | ·
COC(=O)c1ccc(CN2CC(=O)N3[C@H](CO)[C@H](c4ccc(Br)cc4)[C@H]3C2)cc1 | · | · | · | 0 | · | · | ·
N=c1c2c(n(Cc3ccc(Cl)c(Cl)c3)c3c1CCC3)CCCC2 | 11 | -11 | 5 | · | 44* | -17 | 29*
C[C@H](NC(=O)C[C@@H]1C[C@@H]2c3cc(NC(=O)Nc4ccc(C(F)(F)F)cc4)ccc3O[C@@H]2[C@@H](CO)O1)c1ccccc1 | · | -6[16.7 µM] | · | 0 | · | · | ·
COc1ccc(C(=O)N/N=C/c2ccc(OC)c(CN3CCCc4ccccc43)c2)cc1 | -3 | 13 | 0 | · | 44* | -15 | 29*
Cc1cc(=O)oc2cc(OCCCC[n+]3ccccc3)ccc12 | -13 | · | 0 | 0 | -3 | -18 | ·
COCC(=O)N1CC[C@@H]2[C@H]1c1cc(C#Cc3cccc(F)c3)ccc1N[C@@H]2CO | · | -1[16.7 µM] | · | 0 | · | · | ·
O=C(Nc1ccc2c(c1)OCCO2)C(c1ccnc2ccccc12)N1CCN(c2ccc(F)cc2)CC1 (centres undefined) | · | -7 | · | 0 | · | -24 | ·
CCc1c(C)sc(NC(=O)C2CC2c2ccccc2)c1C(N)=O (centres undefined) | -78 | -13 | 0 | · | -488 | -26 | -269
SMILES | Jurkat NFkB inh | miR122 inh | NR2E3 ag-1 | FGF22 binding | 697 NFkB inh | NR2E3 ag-2 | 697 NFkB conf
Cc1noc(C)c1NC(=O)Nc1ccc2c(c1)C(=O)N([C@H](C)CO)C[C@H](C)[C@@H](CN(C)Cc1ccncc1)OCCCC[C@@H](C)O2 | · | 15[16.7 µM] | · | -1 | · | · | ·
COc1cccc2c1C(=O)O/C2=C/c1ccc2c(c1)OCO2 | -63 | 2 | -1 | · | -342 | -103 | -446
COc1ccc(-c2ccc(OC)c([C@H]3[C@H]4C=CC[C@@H](C)[C@@H]4C(=O)N3Cc3ccccc3)c2)cc1C | 18 | -1 | 1 | 0 | 42* | -4 | 51*
COC(=O)CCN1CCc2cc(N=Nc3ccc([N+](=O)[O-])cc3)ccc21 | -90 | -4 | 1 | 0 | -282 | -6 | -95
O=C(c1ccccc1)N1CCC(c2nc(-c3ccc(S(=O)(=O)N4CCOCC4)cc3)no2)CC1 | 22 | -6 | -2 | · | -13 | 15 | ·
C[C@H]1CN([C@@H](C)CO)C(=O)Cc2cc(NC(=O)CCN3CCOCC3)ccc2O[C@@H]1CN(C)S(=O)(=O)c1ccc(F)cc1 | · | 1[16.7 µM] | · | 0 | · | · | ·
Nc1ccc2nc(-c3ccc(Cl)cc3)[nH]c2c1 | 0 | 4 | -1 | 0 | -65 | -134 | ·
CCCCC(=O)Nc1cc2nn(-c3ccc(OC)cc3)nc2cc1C | -120 | 0 | -5 | 0 | -170 | -35 | ·
CC1=CC(C)(C)Nc2ccc(OC(=O)C(Cc3ccccc3)N3C(=O)c4ccccc4C3=O)cc21 (centres undefined) | -5 | -5 | 4 | · | 66* | -16 | 50*
CCC(=O)N(C)C[C@@H]1Oc2cc(-c3cccc(OC)c3)ccc2S(=O)(=O)N([C@@H](C)CO)C[C@H]1C | · | 9[16.7 µM] | · | 0 | · | · | ·
O=C(C[C@@H]1CC[C@H](NC(=O)Nc2cc(F)ccc2F)[C@@H](CO)O1)Nc1ccc(-c2ccccc2)cc1 | · | · | · | 1 | · | · | ·
CC(=O)Oc1ccc2oc(=O)c3c(c2c1)CCCN3C(=O)CN1CCN(c2ncccn2)CC1 | -6 | 9 | 3 | · | 6 | -9 | ·
O=[N+]([O-])c1cccc(N=Nc2ccc(O)cc2O)c1 | · | -4 | · | 0 | · | -4 | ·
COc1ccc2nc(NC(=O)c3ccccc3-c3ccccc3C(=O)O)sc2c1 | 7 | -13 | -2 | 0 | 13 | -2 | ·
Cc1sc2ncnc(N3CCC(C(=O)Nc4nc(-c5ccc(F)cc5)cs4)CC3)c2c1C | 8 | -3 | -4 | 0 | -282 | -31 | -45
C[C@H]1CN([C@@H](C)CO)C(=O)CCCn2cc(nn2)CO[C@H]1CN(C)Cc1ccc(-c2ccccc2)cc1 | · | 0[16.7 µM] | · | 0 | · | · | ·
